Results: ChEMBL document CHEMBL1157749, “Novel N2-substituted pyrazolo[3,4-d]pyrimidine adenosine A3 receptor antagonists: inhibition of A3-mediated human glioblastoma cell proliferation” (J Med Chem, 2010)
Activity calls are given as the source filed them. The calls are words filed in the database; no cut-off is given here.

Columns and labels:
Adenosine receptor A1 [1] = target: T1, Adenosine receptor A1 (Homo sapiens, UniProt P30542); test: Displacement of [3H]DPCPX from human adenosine A1 receptor expressed in CHO cells; type: cell-based
T1 sequence (P30542 whole entry): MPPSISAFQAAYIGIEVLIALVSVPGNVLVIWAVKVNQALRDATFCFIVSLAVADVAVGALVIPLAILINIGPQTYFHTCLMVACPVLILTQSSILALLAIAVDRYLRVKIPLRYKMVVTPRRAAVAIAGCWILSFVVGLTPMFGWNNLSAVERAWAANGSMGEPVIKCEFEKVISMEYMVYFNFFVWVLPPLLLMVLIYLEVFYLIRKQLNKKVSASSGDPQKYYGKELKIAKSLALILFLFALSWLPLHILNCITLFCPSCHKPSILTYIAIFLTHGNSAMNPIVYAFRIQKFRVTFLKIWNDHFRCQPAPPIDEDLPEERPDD

Adenosine receptor A2a = Adenosine receptor A2a (Homo sapiens, UniProt P29274); test: biochemical; type: cell-based, CHO
Sequence of Adenosine receptor A2a (P29274 whole entry): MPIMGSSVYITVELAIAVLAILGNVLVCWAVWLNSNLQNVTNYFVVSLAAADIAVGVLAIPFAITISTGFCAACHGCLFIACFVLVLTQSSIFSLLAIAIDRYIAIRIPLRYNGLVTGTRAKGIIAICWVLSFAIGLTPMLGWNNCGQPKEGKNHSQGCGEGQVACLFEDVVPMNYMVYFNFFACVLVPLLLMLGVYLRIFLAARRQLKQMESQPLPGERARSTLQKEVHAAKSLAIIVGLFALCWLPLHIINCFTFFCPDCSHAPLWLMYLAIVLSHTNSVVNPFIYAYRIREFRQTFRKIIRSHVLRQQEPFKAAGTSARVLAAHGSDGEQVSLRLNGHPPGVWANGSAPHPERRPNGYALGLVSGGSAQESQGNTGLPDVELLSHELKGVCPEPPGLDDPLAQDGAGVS

Adenosine receptor A3 [2] = target: T2, Adenosine receptor A3 (Homo sapiens, UniProt P0DMS8); test: biochemical; type: cell-based, CHO
T2 sequence (P0DMS8 whole entry): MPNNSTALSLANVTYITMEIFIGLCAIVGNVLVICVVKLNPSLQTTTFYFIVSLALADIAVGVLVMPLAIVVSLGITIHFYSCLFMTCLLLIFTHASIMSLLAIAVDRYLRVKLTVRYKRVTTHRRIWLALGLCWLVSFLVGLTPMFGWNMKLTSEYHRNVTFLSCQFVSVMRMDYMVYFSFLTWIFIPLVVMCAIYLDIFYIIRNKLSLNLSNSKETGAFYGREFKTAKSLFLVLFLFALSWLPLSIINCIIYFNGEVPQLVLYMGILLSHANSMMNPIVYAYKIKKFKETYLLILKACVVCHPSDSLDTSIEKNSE

[3] = target: T3, Adenosine deaminase (Bos taurus) (UniProt P56658); test: Inhibition of bovine spleen adenosine deaminase at 10 uM after 2 mins by spectrophotometry
T3 sequence (whole entry): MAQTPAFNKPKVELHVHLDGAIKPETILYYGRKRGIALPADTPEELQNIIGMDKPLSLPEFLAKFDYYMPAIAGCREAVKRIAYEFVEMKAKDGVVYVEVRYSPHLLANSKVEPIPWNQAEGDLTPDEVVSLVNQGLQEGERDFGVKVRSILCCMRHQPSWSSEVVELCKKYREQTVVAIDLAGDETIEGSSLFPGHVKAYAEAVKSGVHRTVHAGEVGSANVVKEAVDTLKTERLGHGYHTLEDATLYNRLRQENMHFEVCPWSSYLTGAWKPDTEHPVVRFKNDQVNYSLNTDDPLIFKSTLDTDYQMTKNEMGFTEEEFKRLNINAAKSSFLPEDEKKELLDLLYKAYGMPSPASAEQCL
Summary of the method: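 Bovine spleen ADA at 0.3 nM with 50 μM adenosine in 50 mM potassium phosphate, pH 7.2, at 30 °C. Inhibitor is tested at 10 μM with final DMSO ≤4%. Deamination is followed as the change in A262 over 2 min, against a substrate-free blank.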

Adenosine receptor A2b = target: T4, Adenosine receptor A2b (Homo sapiens, UniProt P29275); test: Antagonist activity human recombinant adenosine A2B receptor expressed in CHO cells assessed as inhibition of NECA-mediated [3H]cAMP accumulation treated 15 mins before NECA challenge measured after 30 mins by liquid scintillation spectrometry; type: functional, cell-based
T4 sequence (P29275 whole entry): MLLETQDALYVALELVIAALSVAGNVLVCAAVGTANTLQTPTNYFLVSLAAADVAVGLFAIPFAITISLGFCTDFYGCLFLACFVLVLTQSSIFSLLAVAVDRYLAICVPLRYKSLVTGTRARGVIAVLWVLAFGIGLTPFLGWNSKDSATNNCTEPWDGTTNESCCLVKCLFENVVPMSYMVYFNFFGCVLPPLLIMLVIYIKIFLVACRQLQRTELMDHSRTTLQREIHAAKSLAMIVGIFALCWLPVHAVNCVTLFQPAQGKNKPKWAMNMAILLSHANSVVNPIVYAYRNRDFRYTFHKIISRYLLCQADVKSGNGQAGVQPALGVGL
Summary of the method: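 CHO cells stably expressing hA2B are pre-incubated 15 min at 37 °C in DMEM with ADA 1 U/mL and Ro 20-1724 20 μM. […] Cells are lysed in 0.4 N HCl. cAMP is measured by [3H]cAMP competition with bovine adrenal binding protein (150 min, 0 °C), with filtration and scintillation counting. Mean ± SEM, four experiments in triplicate.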

Adenosine receptor A3 [4] = target: T2, Adenosine receptor A3; test: Antagonist activity human recombinant adenosine A3 receptor expressed in CHO cells assessed as blockade of NECA-mediated inhibition of forskolin-stimulated [3H]cAMP production treated 15 mins before NECA challenge measured after 30 mins by liquid scintillation spectrometry; type: functional, cell-based
Summary of the method: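 hA3-expressing CHO cells are pre-incubated 15 min at 37 °C with ADA 1 U/mL and Ro 20-1724 20 μM. […] HCl lysates are assayed for cAMP by [3H]cAMP/binding-protein competition with scintillation read-out. IC50 is reported as mean ± SEM of four experiments in triplicate.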

U-87 MG [5] = test: Inhibition of Cl-IB-MECA-mediated human U87MG cell proliferation after 48 hrs by trypan blue exclusion assay; type: functional, cell-based, U-87MG ATCC
Summary of the method: (§1)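 U87MG cells in RPMI/10% FBS are arrested in G1 (0.5% FBS, 48 h). They are then treated 48 h with Cl-IB-MECA 100 nM or IB-MECA 12 nM, with or without antagonist at 0.1–10 nM or 0.01–5 nM. Live cells are counted by 0.4% trypan blue exclusion in a haemocytometer and expressed as % of control, mean ± SEM.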

U-87 MG [6] = test: Inhibition of IBMECA-mediated human U87MG cell proliferation after 48 hrs by trypan blue exclusion assay; type: functional, cell-based, U-87MG ATCC; summary of the method: as §1
U-87MG ATCC [7] = test: Antiproliferative activity against human U87MG cell proliferation at 0.01 to 5 nM after 48 hrs by trypan exclusion assay; type: functional, cell-based; summary of the method: as §1
Adenosine receptor A3 [8] = target: T2, Adenosine receptor A3; test: Antagonist activity at adenosine A3 receptor in human U87MG cells assessed as inhibition of Cl-IB-MECA-mediated ERK1/2 phosphorylation after 30 mins by ELISA; type: functional, cell-based, U-87MG ATCC
[9] = target: T5, Mitogen-activated protein kinase; ERK1/ERK2 (Homo sapiens) (UniProt P27361+P28482); test: Modulation of ERK1/2 phosphorylation in human U87MG cells at 0.05 to 1 nM after 30 mins by ELISA; type: cell-based; conditions: U-87MG ATCC
T5 sequence (P27361 whole entry, looked up): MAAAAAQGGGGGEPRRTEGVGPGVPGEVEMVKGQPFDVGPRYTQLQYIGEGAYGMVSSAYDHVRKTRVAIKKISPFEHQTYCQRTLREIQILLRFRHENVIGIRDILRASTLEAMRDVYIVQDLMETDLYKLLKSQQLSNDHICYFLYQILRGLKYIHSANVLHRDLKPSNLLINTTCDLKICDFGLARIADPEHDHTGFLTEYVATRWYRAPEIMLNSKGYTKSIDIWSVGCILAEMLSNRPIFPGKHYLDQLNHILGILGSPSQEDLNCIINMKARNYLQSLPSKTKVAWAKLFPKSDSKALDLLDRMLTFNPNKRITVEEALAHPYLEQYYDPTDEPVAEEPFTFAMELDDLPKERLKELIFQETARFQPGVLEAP
T5 sequence (P28482 whole entry, looked up): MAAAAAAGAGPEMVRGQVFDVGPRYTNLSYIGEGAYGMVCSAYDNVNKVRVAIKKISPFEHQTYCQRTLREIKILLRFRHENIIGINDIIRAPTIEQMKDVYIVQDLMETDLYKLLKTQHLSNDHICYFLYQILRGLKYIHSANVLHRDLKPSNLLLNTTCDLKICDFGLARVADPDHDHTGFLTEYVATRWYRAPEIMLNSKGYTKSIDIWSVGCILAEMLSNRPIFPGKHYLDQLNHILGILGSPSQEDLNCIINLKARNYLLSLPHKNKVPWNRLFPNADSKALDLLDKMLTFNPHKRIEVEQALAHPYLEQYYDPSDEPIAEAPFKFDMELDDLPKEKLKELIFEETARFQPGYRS

[10] = Octanol-water partition coefficient, log P of the compound; type: physicochemical
U-87MG ATCC [11] = test: Antiproliferative activity against human U87MG cell proliferation at 0.1 to 10 nM after 48 hrs by trypan exclusion assay; type: functional, cell-based; summary of the method: as §1
[12] = target: T5, Mitogen-activated protein kinase; ERK1/ERK2 (Homo sapiens); test: Modulation of ERK1/2 phosphorylation in human U87MG cells at 0.25 to 10 nM after 30 mins by ELISA; type: cell-based; conditions: U-87MG ATCC
[13] = target: T6, Adenosine receptor A3 (Homo sapiens) (UniProt P0DMS8); test: Induction of adenosine A3 receptor-mediated ERK1/2 phosphorylation in human U87MG cells at 100 nM by ELISA; type: cell-based; conditions: U-87MG ATCC, TDE = time-dependent effect
T6 sequence (whole entry): T2 sequence (P0DMS8 whole entry)
Summary of the method: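 Time course in U87MG cells given 100 nM Cl-IB-MECA for 5–120 min. Phospho-ERK1/2 is read by colorimetric cell-based ELISA after fixation, with crystal violet cell-number correction. Results are % of control cells, mean ± SEM, Student t test.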

Adenosine receptor A1 [14] = target: T1, Adenosine receptor A1; test: Inhibition of human adenosine A1 receptor
Summary of the method: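 Displacement binding using membranes (30 μg protein) from CHO cells stably expressing human A1 receptor. […] Six compound concentrations were tested, in DMSO ≤2% final. Nonspecific binding was defined with 50 μM RPIA. IC50 was converted to Ki by Cheng-Prusoff; at least three determinations.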

Row | Compound | Ki (Adenosine receptor A1 [1]) | Ki (Adenosine receptor A2a) | Ki (Adenosine receptor A3 [2]) | inhibition [3] | also measured
1 | COc1ccc(C(=O)Nc2nc(-c3ccccc3)nc3nn(CCc4ccccc4)cc23)cc1 | 2400 nM | 1140 nM | 45.2 nM |  | 
2 | O=C(Nc1nc(-c2ccccc2)nc2nn(Cc3ccccc3)cc12)c1cccc(Cl)c1 | > 10000 nM | > 10000 nM | 3.7 nM | inactive | IC50 (Adenosine receptor A2b): 1330 nM; IC50 (Adenosine receptor A3 [4]): 7.6 nM
3 | O=C(Nc1nc(-c2ccccc2)nc2nn(CCc3ccccc3)cc12)c1ccccc1 | 27 nM | 227 nM | 43.7 nM |  | 
4 | Cn1cc2c(NC(=O)c3cccc(Cl)c3)nc(-c3ccccc3)nc2n1 | 1080 nM | 886 nM | 5.9 nM | inactive | 
5 | Nc1nc(-c2ccccc2)nc2nn(Cc3ccccc3)cc12 | 312 nM | 121 nM | 93 nM | inactive | 
6 | COc1ccc(C(=O)Nc2nc(-c3ccccc3)nc3nn(C)cc23)cc1 | 1040 nM | 3180 nM | 0.18 nM | inactive | IC50 (U-87 MG [5]): 0.091 nM; IC50 (U-87 MG [6]): 0.057 nM; Activity (U-87MG ATCC [7]): inactive; IC50 (Adenosine receptor A2b): 53.9 nM; IC50 (Adenosine receptor A3 [4]): 2.4 nM; IC50 (Adenosine receptor A3 [8]): 0.061 nM; Activity [9]: inactive; logP [10]: 4
7 | O=C(Nc1nc(-c2ccccc2)nc2nn(CCc3ccccc3)cc12)c1cccc(Cl)c1 | 1050 nM | 314 nM | 22.3 nM |  | 
8 | Cn1cc2c(NC(=O)c3ccccc3)nc(-c3ccccc3)nc2n1 | 334 nM | 728 nM | 0.6 nM | inactive | IC50 (U-87 MG [5]): 0.17 nM; IC50 (U-87 MG [6]): 0.41 nM; Activity (U-87MG ATCC [11]): inactive; IC50 (Adenosine receptor A2b): 49.8 nM; IC50 (Adenosine receptor A3 [4]): 1.9 nM; IC50 (Adenosine receptor A3 [8]): 0.74 nM; Activity [12]: inactive; logP [10]: 3.8
9 | COc1ccc(NC(=O)Nc2nc(-c3ccccc3)nc3nn(C)cc23)cc1 | > 10000 nM | > 10000 nM | 358 nM | inactive | 
10 | COc1ccc(C(=O)Nc2nc(-c3ccccc3)nc3nn(Cc4ccccc4)cc23)cc1 | > 10000 nM | > 10000 nM | 22.1 nM |  | 
11 | O=C(Nc1nc(-c2ccccc2)nc2nn(Cc3ccccc3)cc12)c1ccccc1 | 53 nM | 181 nM | 3 nM | inactive | IC50 (Adenosine receptor A2b): 272 nM; IC50 (Adenosine receptor A3 [4]): 53 nM
12 | O=C(Nc1ncnc2nn(Cc3ccccc3)cc12)c1cccc(Cl)c1 | > 10000 nM | 4900 nM | > 1000 nM |  | 
13 | O=C(Nc1cccc(Cl)c1)Nc1nc(-c2ccccc2)nc2nn(CCc3ccccc3)cc12 | > 10000 nM | > 10000 nM | > 1000 nM |  | 
14 | COc1ccc(NC(=O)Nc2nc(-c3ccccc3)nc3nn(Cc4ccccc4)cc23)cc1 | > 10000 nM | > 10000 nM | 2.9 nM | inactive | IC50 (Adenosine receptor A2b): 1470 nM; IC50 (Adenosine receptor A3 [4]): 8.2 nM
15 | CNC(=O)OC[C@H]1O[C@@H](n2cnc3c(NCc4cccc(I)c4)nc(Cl)nc32)[C@H](O)[C@@H]1O | 120 nM |  |  |  | Activity [13]: tde
16 | Cn1cc2c(NC(=O)Nc3ccccc3)nc(-c3ccccc3)nc2n1 | > 10000 nM | > 10000 nM | 20.9 nM | inactive | 
17 | O=C(Nc1ncnc2nn(Cc3ccccc3)cc12)c1ccccc1 | > 10000 nM | > 10000 nM | > 1000 nM |  | 
18 | COc1ccc(NC(=O)Nc2nc(-c3ccccc3)nc3nn(CCc4ccccc4)cc23)cc1 | > 10000 nM | > 10000 nM | > 1000 nM |  | 
19 | Nc1nc(-c2ccccc2)nc2nn(CCc3ccccc3)cc12 | 2500 nM | 1000 nM | 503 nM | inactive | 
20 | Cn1cc2c(N)nc(-c3ccccc3)nc2n1 | 585 nM | > 10000 nM | 922 nM | inactive | 
21 | O=C(Nc1ccccc1)Nc1nc(-c2ccccc2)nc2nn(CCc3ccccc3)cc12 | 1700 nM | 96 nM | 36.3 nM |  | 
22 | Cn1cc2c(NC(=O)Nc3cccc(Cl)c3)nc(-c3ccccc3)nc2n1 | 922 nM | > 10000 nM | 29.1 nM | inactive | 
23 | COc1ccc(C(=O)Nc2ncnc3nn(Cc4ccccc4)cc23)cc1 | > 10000 nM | > 10000 nM | > 1000 nM |  | 
24 | Cc1cn2c(NC(=O)c3ccccc3)nc(-c3ccccc3)nc2n1 |  |  |  |  | Ki (Adenosine receptor A1 [14]): 350 nM
25 | O=C(Nc1cccc(Cl)c1)Nc1nc(-c2ccccc2)nc2nn(Cc3ccccc3)cc12 | > 10000 nM | > 10000 nM | 121 nM |  | 
26 | O=C(Nc1ccccc1)Nc1nc(-c2ccccc2)nc2nn(Cc3ccccc3)cc12 | 290 nM | > 10000 nM | 2.9 nM | inactive | IC50 (Adenosine receptor A2b): 1320 nM; IC50 (Adenosine receptor A3 [4]): 5.7 nM
